Assay results: ChEMBL document CHEMBL1125600, “Sulfonylbenzoyl-nitrostyrenes: potential bisubstrate type inhibitors of the EGF-receptor tyrosine protein kinase” (J Med Chem, 1991)

Assays:
[1] = Antiproliferative activity tested by using EGF- stimulated cellular proliferation of balb/MK mouse epidermal keratinocytes (balb/MK cells)
[2] = Inhibition of the protein kinase C.
[3] = target: Tyrosine-protein kinase ABL (Homo sapiens, UniProt P00519+P42684); assay: Inhibition of recombinant v-Abl tyrosine kinase.; format: protein assay
Procedure, shortened: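 The reaction contained 20 mM Tris pH 7.5, 10 mM MgCl2, 10 µM [γ-32P]ATP and about 50 ng enzyme. Compounds were in DMSO. Reactions were stopped with trichloroacetic acid and aliquots were spotted on P81 paper.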

[4] = target: Epidermal growth factor receptor (Homo sapiens, UniProt P00533); assay: Inhibition of the epidermal growth factor receptor expressed in A431 cell line
Epidermal growth factor receptor, sequence (P00533 whole entry): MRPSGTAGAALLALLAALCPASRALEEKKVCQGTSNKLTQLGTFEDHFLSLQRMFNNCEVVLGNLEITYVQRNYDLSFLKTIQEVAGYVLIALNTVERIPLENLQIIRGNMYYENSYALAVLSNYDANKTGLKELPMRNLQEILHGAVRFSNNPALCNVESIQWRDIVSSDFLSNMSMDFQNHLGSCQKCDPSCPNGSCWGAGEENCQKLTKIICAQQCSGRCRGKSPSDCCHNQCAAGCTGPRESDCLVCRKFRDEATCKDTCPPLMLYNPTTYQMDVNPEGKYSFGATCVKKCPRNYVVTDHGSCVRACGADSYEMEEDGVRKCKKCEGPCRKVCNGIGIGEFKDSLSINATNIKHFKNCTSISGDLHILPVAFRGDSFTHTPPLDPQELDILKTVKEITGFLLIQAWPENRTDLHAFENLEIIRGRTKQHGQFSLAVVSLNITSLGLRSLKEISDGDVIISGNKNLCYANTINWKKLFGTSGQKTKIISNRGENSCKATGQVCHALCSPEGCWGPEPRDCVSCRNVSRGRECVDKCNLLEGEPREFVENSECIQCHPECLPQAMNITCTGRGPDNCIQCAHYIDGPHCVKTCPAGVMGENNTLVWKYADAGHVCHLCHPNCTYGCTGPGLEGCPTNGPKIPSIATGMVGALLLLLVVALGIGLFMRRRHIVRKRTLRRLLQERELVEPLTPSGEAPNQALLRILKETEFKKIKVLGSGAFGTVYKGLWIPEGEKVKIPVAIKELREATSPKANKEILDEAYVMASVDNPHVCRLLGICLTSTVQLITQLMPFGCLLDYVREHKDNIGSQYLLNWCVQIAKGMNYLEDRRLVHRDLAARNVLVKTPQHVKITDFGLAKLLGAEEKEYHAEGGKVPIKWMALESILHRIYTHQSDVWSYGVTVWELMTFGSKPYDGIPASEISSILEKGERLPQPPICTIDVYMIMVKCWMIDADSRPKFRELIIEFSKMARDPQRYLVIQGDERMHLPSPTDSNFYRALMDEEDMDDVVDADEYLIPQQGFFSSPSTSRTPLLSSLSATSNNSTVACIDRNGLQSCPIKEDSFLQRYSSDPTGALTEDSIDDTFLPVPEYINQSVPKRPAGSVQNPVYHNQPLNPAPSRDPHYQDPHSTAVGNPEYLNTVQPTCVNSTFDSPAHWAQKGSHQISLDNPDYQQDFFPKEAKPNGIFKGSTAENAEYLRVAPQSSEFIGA

Row | SMILES | IC50 [1] | IC50 [2] | IC50 [3] | IC50 [4]
1 | O=[N+]([O-])/C=C/c1ccc(O)cc1 | 4.8 µM | > 500 µM | > 100 µM | 10.1 µM
2 | COc1cc(/C=C/[N+](=O)[O-])ccc1O | 3.5 µM | > 500 µM | > 100 µM | 7.9 µM
3 | C[C@@H](NC(=O)c1ccc(S(=O)(=O)Oc2ccc(/C=C/[N+](=O)[O-])cc2)cc1)C(=O)N[C@H](C)C(=O)NCCNC(=O)OC(C)(C)C | > 50 µM | > 500 µM | – | > 50 µM
4 | NCCNC(=O)c1ccc(S(=O)(=O)Oc2ccc(/C=C/[N+](=O)[O-])cc2)cc1 | 32 µM | 60 µM | 5 µM | 5.4 µM
5 | C[C@@H](NC(=O)c1ccc(S(=O)(=O)Oc2ccc(/C=C/[N+](=O)[O-])cc2)cc1)C(=O)N[C@H](C)C(=O)NCCN | > 50 µM | 250 µM | 15 µM | 17 µM
6 | C[C@@H](NC(=O)[C@@H](C)NC(=O)c1ccc(S(=O)(=O)Oc2ccc(/C=C/[N+](=O)[O-])cc2)cc1)C(=O)O | > 50 µM | > 100 µM | 35 µM | 7 µM
7 | C[C@@H](NC(=O)c1ccc(S(=O)(=O)Oc2ccc(/C=C/[N+](=O)[O-])cc2)cc1)C(=O)N[C@H](C)C(=O)OC(C)(C)C | 2.7 µM | > 450 µM | > 100 µM | 40 µM
8 | CC(C)(C)OC(=O)NCCNC(=O)c1ccc(S(=O)(=O)Oc2ccc(/C=C/[N+](=O)[O-])cc2)cc1 | 4.8 µM | 320 µM | > 100 µM | 1.4 µM
9 | COc1cc(/C=C/[N+](=O)[O-])ccc1OS(=O)(=O)c1ccc(C(=O)O)cc1 | 35 µM | > 500 µM | 40 µM | 2.8 µM
10 | O=C(O)c1ccc(S(=O)(=O)Oc2ccc(/C=C/[N+](=O)[O-])cc2)cc1O | > 50 µM | 500 µM | 27 µM | 0.054 µM
11 | COc1cc(/C=C/[N+](=O)[O-])ccc1OS(=O)(=O)c1ccc(C(=O)OC[C@H]2O[C@@H](n3cnc4c(N)ncnc43)[C@H](O)[C@@H]2O)cc1 | 45 µM | 10 µM | 100 µM | 0.5 µM
12 | Nc1ncnc2c1ncn2[C@@H]1O[C@H](COC(=O)c2ccc(S(=O)(=O)Oc3ccc(/C=C/[N+](=O)[O-])cc3)cc2)[C@@H](O)[C@H]1O | 61 µM | 13 µM | > 100 µM | 0.6 µM
13 | CCCCNC(=O)c1ccc(S(=O)(=O)Oc2ccc(C=O)cc2)cc1 | > 50 µM | – | – | > 100 µM
14 | CNC(=O)c1ccc(S(=O)(=O)Oc2ccc(/C=C/[N+](=O)[O-])cc2)cc1 | 5.2 µM | 290 µM | 35 µM | 0.4 µM
15 | COC(=O)c1ccc(S(=O)(=O)Oc2ccc(/C=C/[N+](=O)[O-])cc2)cc1O | 5.7 µM | – | > 100 µM | 1.8 µM
16 | O=C(O)c1ccc(S(=O)(=O)Oc2ccc(/C=C/[N+](=O)[O-])cc2)cc1 | > 50 µM | > 500 µM | 100 µM | 1 µM
17 | CCCCNC(=O)c1ccc(S(=O)(=O)Oc2ccc(/C=C/[N+](=O)[O-])cc2)cc1 | 3.8 µM | > 500 µM | > 100 µM | 4.8 µM
18 | COC(=O)c1ccc(S(=O)(=O)Oc2ccc(/C=C/[N+](=O)[O-])cc2)cc1 | 12 µM | > 500 µM | > 100 µM | 1.5 µM
19 | O=C(O)c1ccc(S(=O)(=O)Oc2ccc(/C=C/[N+](=O)[O-])cc2)c(O)c1 | > 50 µM | > 500 µM | 100 µM | 0.31 µM
20 | C/C(=C\c1ccc(O)c(O)c1)[N+](=O)[O-] | 2.1 µM | > 500 µM | 100 µM | 9.4 µM
21 | CC(C)(C)NC(=O)c1ccc(S(=O)(=O)Oc2ccc(/C=C/[N+](=O)[O-])cc2)cc1 | 2.1 µM | 340 µM | > 100 µM | 1.3 µM
22 | O=[N+]([O-])/C=C/c1ccc(O)c(O)c1 | 2.9 µM | > 500 µM | 100 µM | 8.8 µM
23 | CNC(=O)c1ccc(S(=O)(=O)Oc2ccc(/C=C(\C)[N+](=O)[O-])cc2OC)cc1 | 2.1 µM | > 500 µM | – | 4 µM
